HKDC1 inhibitor: inhibitors of human hexokinase HKDC1. Q2TB90. recombinant HKDC1, G6PDH/diaphorase resazurin coupled fluorescence. inhibition, % at 20 µM. 340,000 tested, 0.16% active. AID 493160;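 active = inhibition above about 35% when tested at 20 µM, limit read from the data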;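 also: plate controls were DMSO wells with enzyme for no effect and DMSO wells lacking enzyme for full effect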
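Assay system – recombinant HKDC1 (HK5) hexokinase enzyme, produced in-house · Input – HKDC1 at 5 µg/mL · Reagent – glucose plus 1 mM ATP as hexokinase substrates · Timing – 90 min reaction incubation at room temperature, dark · Measured by – G6PDH/diaphorase-coupled fluorescence, 1 mM NADP, 100 µM resazurin, 525/613 nm · Benchmarks – DMSO-enzyme wells negative, buffer-substituted wells positive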
CTSL1 counter: cathepsin L1 inhibition, PFM18AAP counter-screen. recombinant F. hepatica cathepsin L1, Z-Leu-Arg-MCA fluorescence. inhibition, % at 5.96 µM. 300,000 tested, 0.49% active. AID 1906;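 active = inhibition above the mean of all tested compounds plus 3 SD, set per screening campaign, cut at about 17% in these data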;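 also: 0% = plate median of test compound wells and 100% = 1 µM Z-Phe-Ala-diazomethylketone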
Diaph act CS: diaphorase activation or chemical reduction counter-screen; Diaphorase/resazurin coupled assay, resorufin fluorescence, 16 min; hits give high values; 1 = vehicle wells, 0 = NADH-free wells; activation factor at 20 µM; 190,000 tested, 0.005% active; AID 1229;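 active = diaphorase activity raised at least twofold by the compound at 20 µM; inactive = activation factor below 2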
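System – purified diaphorase enzyme from Clostridium kluyveri · Input – enzyme 0.07 U/mL final · Also added – final NADH 0.114 mM, resazurin 0.1 mM · Measured by – fluorescence of resorufin, 544 nm excitation, 590 nm emission · Timing – 16 min enzyme reaction, ambient temperature · Measure – resorufin increase flagging diaphorase activators or reducers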
ATG4B inh: inhibitors of human ATG4B cysteine protease; ATG4B cleavage of LC3-PLA2, NBD-HPC fluorescence, 1 h; inhibition, % at 8.33 µM; 340,000 tested, 0.51% active; in the data active = inhibition above about 40%
Target sequence (Q9Y4P1 whole entry, looked up): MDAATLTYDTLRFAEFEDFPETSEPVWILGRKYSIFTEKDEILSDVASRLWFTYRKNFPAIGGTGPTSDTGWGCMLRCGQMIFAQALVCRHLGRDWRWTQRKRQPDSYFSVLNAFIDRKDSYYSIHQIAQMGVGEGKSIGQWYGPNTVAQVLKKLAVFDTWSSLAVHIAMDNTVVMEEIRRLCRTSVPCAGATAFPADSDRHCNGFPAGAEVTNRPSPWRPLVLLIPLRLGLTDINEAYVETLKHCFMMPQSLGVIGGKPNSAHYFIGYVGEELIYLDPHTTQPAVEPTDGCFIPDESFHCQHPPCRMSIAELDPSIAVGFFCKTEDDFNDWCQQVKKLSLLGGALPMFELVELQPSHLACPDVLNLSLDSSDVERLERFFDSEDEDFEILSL
Diaph inh CS: diaphorase inhibition or chemical oxidation counter-screen; inhibition, % at 20 µM; diaphorase resazurin-to-resorufin fluorescence, NADH, 16 min; bacterial (C. kluyveri) enzyme, not human; 190,000 tested, 0.69% active;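 active = primary screen inhibition at 20 µM above a set limit, cut at about 50% in these data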;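 also: plate controls were DMSO with full reaction for no effect and wells lacking NADH for full effect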
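Detection: fluorescence of resorufin formed from resazurin, Ex 544/Em 590 nm; test system: Clostridium kluyveri diaphorase enzyme; amount: 0.14 U/mL diaphorase, enzyme working solution; times: 16-min room-temperature incubation before reading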
Active calls of the source: *; . = no result shown. Rows were chosen to be rich in hits. Some 1.4% of all compounds tested hit in one or more screens of this group.

SMILES | HKDC1 inhibitor | CTSL1 counter | Diaph act CS | ATG4B inh | Diaph inh CS
COC[C@H]1OC(=O)c2coc3c2[C@@]1(C)C1=C(C3=O)[C@@H]2CCC(=O)[C@@]2(C)C[C@H]1OC(C)=O | 6 | . | . | 8 | .
CCCCCn1c(NC(=O)c2ccco2)c(C(=O)OCC)c2nc3ccccc3nc21 | 9 | 3 | 0.3 | 1 | 68*
CCC(C)/C=C(C)/C=C/C1=CC2=C(Cl)C(=O)C(C)(OC(C)=O)C(=O)C2=CO1 (stereo not given) | 20 | 21* | 0.7 | 4 | 35
O=C1/C(=C\c2ccccc2)C2OCC=C3CN4CCC56c7ccccc7N1C5C2C3CC46 (stereo not given) | -3 | 8 | . | -3 | .
CC1([N+](=O)[O-])COP(=O)(NC2CCCC2)OC1 (stereo not given) | -6 | . | . | 2 | .
CCOC(=O)c1c(N)n(CCCOC(=O)c2ccco2)c2nc3ccccc3nc12 | 15 | 11 | 0.9 | -16 | 10
C=CCC1(Cc2ccsc2)C(=O)NC(=O)NC1=O | -3 | . | . | 5 | .
COC(=O)C1=C(c2ccc(OC(F)(F)F)cc2)C[C@@H]2CC[C@H]1N2C(=O)N1CCCCC1 | -2 | . | . | 10 | .
COc1cc2c(cc1OC)C13CCN4CC5=CCOC6CC(=O)N2C1C6C5C3C4 (stereo not given) (tested in a mixture with another compound) | -5 | . | . | 3 | .
COC(=O)C1C2c3ccccc3OC1(C)N=c1s/c(=C/c3cnn(C)c3)c(=O)n12 (stereo not given) | -16 | 2 | 0.7 | -12 | 31
CCCCCCCCCOc1ccc2[nH]cc(CCN)c2c1 | . | . | 3.3* | . | -227
C[n+]1c2ccccc2nc2ccc(NCCO)cc21 | 14 | 38* | . | 9 | .
Cc1ccccc1-n1c(O)c(/C=N/NC(=O)c2ccccc2O)c(=O)[nH]c1=S | -8 | 3 | . | -5 | .
CN(C)CC(C(=O)Cc1ccccc1)c1ccccc1 (stereo not given) | -1 | . | . | 6 | .
CC1=NN=C(c2ccc(N)cc2)c2cc3c(cc2C1)OCO3 | 15 | 39* | . | 5 | .
CC(C)C[C@H]1C(=O)N2CCC[C@H]2[C@]2(O)O[C@](NC(=O)[C@@H]3C=C4c5cccc6[nH]cc(c56)C[C@H]4N(C)C3)(C(C)C)C(=O)N12 | 10 | 34* | . | -13 | .
CC1(CCl)CN1S(=O)(=O)c1ccccc1 (stereo not given) | -7 | 28* | . | -6 | .
CCc1c(C)nc(N)nc1N1N=C1SCC#N | -6 | 0 | 0.9 | -7 | 11
O=C(N/N=C/c1c(O)n(C2CC2)c(=S)[nH]c1=O)c1ccccc1O | 3 | 8 | 0.3 | -6 | 66*
Cc1cc(OCC(=O)N2CCC(C(=O)O)(c3ccccc3)CC2)c2c(C)c(C)c(=O)oc2c1 | 0 | 18* | . | -32 | .
CC(=O)OC1CCC2(C)C(CC(=O)C3C2CCC2(C)C(OC(C)=O)CCC32)C1 (stereo not given) | 1 | . | . | 2 | .
CN(C)C(=O)Oc1noc2cc(Cl)ccc12 | -3 | 43* | . | 2 | .
Oc1c(Cl)cccc1Cc1cc(Cl)cc(Cl)c1O | 4 | . | . | 11 | .
CN1CCCN(C(=O)COc2ccccc2Br)CC1 | -1 | 2 | . | -2 | .
CCc1c(C)nc(N)nc1N1N=C1SCC(=O)OC | -6 | 3 | 0.2 | -7 | 77*
SMILES | HKDC1 inhibitor | CTSL1 counter | Diaph act CS | ATG4B inh | Diaph inh CS
CN1/C(=C\C=C2C(=O)NC(=O)NC2=O)C(C)(C)c2ccccc21 | -6 | 20* | 0.7 | -4 | 26
C[C@]12CC[C@@H](O)CC1=CCC1C2CC[C@@]2(C)C1C[C@@H](F)[C@H]2O (stereo not given in full) | -6 | . | . | 0 | .
CN1C(=O)N(C)C(=O)C2(Cc3c(ccc4ccccc34)N(C)C2)C1=O | 26 | -3 | 0.3 | -5 | 67*
COC1/C=C/C=C(\C)Cc2cc(O)c(Cl)c(c2)N(C)C(=O)CC(OC(=O)C(C)C)C2(C)OC2C(C)C2CC1(O)NC(=O)O2 (stereo not given) | 0 | . | . | -1 | .
CCCCCCCCn1sccc1=O | 7 | . | . | 11 | .
O=c1[nH]c(O)c(N=Nc2cc([N+](=O)[O-])ccc2O)c(=O)[nH]1 | 9 | 10 | 0.3 | -5 | 66*
CC(N)C(=O)NC1C2C(=C(O)CC(O)C2O)C(=O)OC1(C)C(Cl)Cl (stereo not given) | -2 | . | . | 10 | .
CCCC[C@@H](C)C[C@@H](C)C(=O)N(C)[C@@H](CC(C)C)C(=O)N[C@H](C(=O)N(C)[C@H](C(=O)N1C[C@@H](O)C[C@H]1C(=O)N1C(=O)C=C[C@@H]1C)C(C)C)C(C)OC(C)=O (stereo not given in full) | 2 | . | . | 22 | .
CCn1nc(-c2ccccc2)nc2c(=O)n(C)c(=O)nc1-2 | -83 | 114* | 1.4 | 80* | -44
O=C(O)CC1OCC=C2CN3CCC45c6ccccc6NC4C1C2CC35 (stereo not given) | -5 | 18* | . | -3 | .
CC(C)c1ccccc1OCC(=O)N1CCCN(C)CC1 | -3 | 18* | . | -5 | .
C[C@]12CC[C@@H]3c4ccc(O)c(O)c4CC[C@H]3[C@@H]1CC[C@@H]2O | 1 | -4 | 0.3 | 3 | 70*
c1ccc(C(c2ccccc2)c2ccncc2)cc1 | -6 | . | . | -5 | .
CC1(C)C[C@H]2C=C(C=O)[C@]3(C=O)C[C@]3(C)[C@H]2C1 | 5 | 17* | 1 | -12 | 1
Oc1ccc(CC2CC3CCN2CC3)cc1O (stereo not given) | -2 | -2 | 0.5 | 0 | 53*
Cc1ccc2c(c1)=C/C(=C\c1c(O)[nH]c(=S)[nH]c1=O)C(=O)N=2 | . | 2 | 0.5 | . | 54*
CC(=O)C1C2c3ccccc3OC1(C)N=c1s/c(=C/c3cn(C)nc3C)c(=O)n12 (stereo not given) | 0 | 34* | 1.1 | -10 | -7
CC1CCCCC12C(=O)NC(=O)NC2=O (stereo not given) | -2 | . | . | 7 | .
O=C1C=CC(=O)C=C1 | 48* | . | . | -4 | .
COc1ccc(C(=O)CC2(CC(=O)c3ccc(OC)cc3)C(=O)N(C)C(=O)N(C)C2=O)cc1 | -2 | 5 | 0.9 | -11 | 5
[Cl][Pt+2][Cl].[NH-]C1CCCCC1[NH-] (stereo not given) | 2 | 40* | . | 8 | .
O=c1c2ccccc2nc(/C=C/c2ccccc2O)n1-c1ccccc1O | . | -1 | . | . | .
Cc1nc(C)c(C(=O)NN=Cc2ccc(N(CCCl)CCCl)cc2)s1 | -8 | . | . | -4 | .
C=Cc1cc(OC)c2c(c1)c(=O)oc1c2cc(OC)c2c(O)ccc(C3OC(C)C(O)C(C)(O)C3O)c21 (stereo not given) | 22 | . | . | 13 | .
COc1c2c(cc3c1OCO3)CC[N+](C)=C2 | -10 | 2 | 0.2 | 6 | 83*
CN(C)C(=O)Oc1c(Cl)cc(Cl)c2cccnc12 | -8 | 1 | 0.9 | 4 | 7
